From PubChem
Most compounds without a hit are left out; they make up all but 1.2% or so of the library.
Rad51 HR inh: blocks human Rad51 in homologous recombination; Q06609; hRad51 DNA strand exchange, fluorescence dequenching; inhibition, % at 10 µM; actives 0.085% (n = 200,000);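 active = inhibition above 40% at the single screening dose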;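 note: 0% = DMSO control wells and 100% = blanks with heterologous ssDNA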
Target sequence (Q06609 whole entry, looked up): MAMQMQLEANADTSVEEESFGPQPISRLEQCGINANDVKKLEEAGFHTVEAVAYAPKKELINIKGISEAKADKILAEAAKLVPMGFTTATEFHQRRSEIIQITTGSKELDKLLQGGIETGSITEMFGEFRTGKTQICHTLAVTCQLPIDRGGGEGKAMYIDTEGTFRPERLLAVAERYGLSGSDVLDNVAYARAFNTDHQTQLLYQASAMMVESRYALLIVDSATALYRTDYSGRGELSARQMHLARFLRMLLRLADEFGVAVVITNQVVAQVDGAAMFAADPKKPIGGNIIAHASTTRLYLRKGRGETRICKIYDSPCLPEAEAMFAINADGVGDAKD
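Test system: preformed human Rad51 ssDNA filaments; also added: Donor/quencher-labelled 47-bp dsDNA substrate; doses: 10 µM final, single point; times: 37 °C 15-min filament assembly, 30-min compound preincubation, 15-min exchange; detection: FRET fluorescence dequenching, excitation 485 nm, emission 520 nm; read-out basis: Fluorescence-based percent inhibition, control- and blank-normalised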
FID counter: counter-screen for HCV NS3 helicase inhibitors: DNA intercalator displacement | actives 0.17% (n = 290,000) | DNA fluorescent intercalator displacement, fluorescence | inhibition, % at 7.9 µM | AID 1845; in the data active = inhibition above about 37%;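 note: 0% = vehicle and 100% = reference compound; higher means more ethidium bromide displaced from hairpin DNA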
RBBP9 inhibitor: human RBBP9 hydrolase inhibition | recombinant RBBP9, FP-Rh probe fluorescence polarization | AID 1515 | actives 0.2% (n = 220,000) | O75884 | inhibition, % at 7.94 µM;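 active = inhibition above the campaign mean of all tested compounds plus 3 SD, cut at about 14% in these data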;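 note: plate controls were DMSO wells with RBBP9 for no effect and wells lacking RBBP9 protein for full effect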
Target sequence (O75884 whole entry, looked up): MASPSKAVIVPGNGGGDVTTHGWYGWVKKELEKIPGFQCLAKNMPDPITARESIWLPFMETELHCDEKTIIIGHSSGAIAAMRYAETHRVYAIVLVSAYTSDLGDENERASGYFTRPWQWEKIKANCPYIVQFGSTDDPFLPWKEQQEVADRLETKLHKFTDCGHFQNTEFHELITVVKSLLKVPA
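system = RBBP9 protein | input = RBBP9 at 2.5 µM in dispensed solution, before mixing | measured by = fluorescence polarization (mP), excitation 525 nm, emission 598 nm | incubation = enzyme-compound preincubation 30 min, then probe labeling 45 min, 25 °C | buffer or medium = Tris-NaCl-Pluronic buffer, pH 8.0 | compound = single dose 7.94 µM | also added = FP-Rh probe, 375 nM dispensing solution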
Wee1 stabilizer: inhibitors of human Wee1 degradation; P30291; HeLa Luc-Wee1K328M stability, luciferase luminescence; 100% = proteasome inhibitor MG132 effect; reporter increase, % at 5 µM; actives 1.2% (n = 220,000); AID 1321;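 active = activation above the mean of all tested compounds plus 3 SD, set per screening run, cut at about 8.8% in these data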;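 note: cells exposed to compound for 20 h before luminescence read; 0% = DMSO alone and 100% = MG132 at 30 µM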
Active calls of the source: *; . = no result given.

SMILES	Rad51 HR inh	FID counter	RBBP9 inhibitor	Wee1 stabilizer
Cc1ccccc1CN1C[C@@H]2C[C@@H](c3cnc(N4CCOCC4)s3)N3CCC[C@@]23C1=O	-11	-15	-7	2
CCN(CC)CC(=O)Nc1ccc(-c2nc3cc(NC(=O)CN(CC)CC)ccc3o2)cc1	-1	22	5	7
O=C(COC(=O)CC12CC3CC(CC(Br)(C3)C1)C2)NC(=O)NCc1ccco1	1	-23	-13	0
CCOCCCNC(=O)/C(C#N)=C/c1cc(C)c(O)c(C)c1	-108	-8	-2	8.9*
COc1cccc(C(=O)Nc2cccc(-c3ccccc3)c2)c1	.	-9	.	.
Cc1c(NC(=O)COC(=O)CCC(=O)c2ccc(Cl)cc2)c(=O)n(-c2ccccc2)n1C	6	-21	-8	9.4*
COc1cccc(CC(NC(C)=O)C(=O)NC2CCN(c3nc(C)cc(C)c3C#N)CC2)c1 (configuration not stated)	-3	-25	1	0
Nc1nc(-c2ccc(Cl)cc2)nn1C(=O)c1ccco1	-10	1	4	-3
CC(C)=CC(=O)NCCc1ccccc1	12	0	0	10.0*
CC(=O)c1ccc(N2CCN(C(=O)/C=C/c3ccc(S(=O)(=O)NCc4ccco4)cc3)CC2)cc1	-18	-25	-4	10*
O=C(NN1C(=O)c2ccc(-c3ccc4c(c3)C(=O)N(NC(=O)c3cccnc3)C4=O)cc2C1=O)c1cccnc1	1	6	-4	-2
NC(=NCCCCCCN=C(N)/N=C(\N)Nc1ccc(Cl)cc1)/N=C(\N)Nc1ccc(Cl)cc1	.	59*	.	.
CC1CCCN(c2ccc(C(=O)NCC3CCCO3)cn2)C1 (configuration not stated)	-9	-12	-11	9.6*
COc1ccc(C(=O)C[n+]2ccc(N(C)C)cc2)cc1	-17	1	-3	-2
N#C/C(=C/c1ccc(C(=O)O)cc1)C(=O)Nc1ccccc1	0	-1	-10	9.0*
CCn1c2ccccc2c2cc(CNCCCN3CCOCC3)ccc21	.	47*	.	.
CC[C@@H](C)[C@H](CNC)NC[C@@H](Cc1cccc2ccccc12)NCCc1cccc(C(F)(F)F)c1	.	33	.	.
Cc1cccnc1NC(=O)CCNC(=O)c1ccccc1Cl	.	-7	.	.
COCCn1c(=O)[nH]c2cc(C(=O)NCCN3CCN(c4ccccc4)CC3)ccc2c1=O	-1	1	-3	11*
Fc1ccccc1Oc1nc(-c2ccncc2)nc2ccccc12	15	-11	-8	8.9*
Fc1ccc(-c2nc(-c3cnccn3)no2)c(Cl)c1	2	0	-11	9.4*
CCOC(=O)c1sc(NC(=S)NC(=O)C2CC2)cc1C	2	1	-6	-2
Cc1cc(O)c(C(C)C)cc1NC(=O)c1cccc(Cl)c1	-1	-5	-6	9.5*
CSc1nccc(N/N=C/c2ccccc2)n1	.	-6	.	.
CCOC(=O)C1CCN(C(=S)Nc2ccc(CC)cc2)CC1	30	3	-9	0
SMILES	Rad51 HR inh	FID counter	RBBP9 inhibitor	Wee1 stabilizer
O=C(CSc1nc2ccccc2[nH]1)c1ccco1	0	2	-4	4
COc1ccc(CCNC(=O)C(C(=O)c2ccc(F)cc2)n2ccccc2=O)cc1OC (configuration not stated)	-1	-20	7	-1
Cc1cccc(-c2nsc(SCC(=O)NCC3CCCO3)n2)c1 (configuration not stated)	4	-18	0	9.5*
Cc1onc(-c2ccccc2)c1-c1ccnn1S(=O)(=O)c1ccc(Cl)cc1	-20	-15	-1	10*
COCCNC(=O)C12CC3CC(C1)CC(c1ccccc1)(C3)C2	-3	-24	-14	11*
COc1ccccc1C(=O)NCCC(=O)NCCOc1ccccc1	.	-15	.	.
O=C(NC1CCCCC1)C1CCCN1C(=O)Nc1ccccc1 (configuration not stated)	.	-1	.	.
CCOC(=O)C(C)On1c(-c2ccccc2)nc2ccc([N+](=O)[O-])cc21 (configuration not stated)	-3	5	2	1
O=C(CCCN1C(=O)/C(=C/c2cccs2)SC1=S)NNC(=O)c1cccnc1	42*	-12	-5	1
CCN1CCN(S(=O)(=O)c2cc(C(=O)O)ccc2Cl)CC1	-2	0	-1	9.6*
COc1ccccc1CNC(=O)CCS(=O)(=O)c1cccc2nonc12	-1	-3	0	9.8*
CCOC(=O)/C(=N\Nc1ccccc1Cl)N1CC(C)OC(C)C1 (configuration not stated)	16	-7	4	0
CC(=O)Nn1c(-c2ccccc2)cc2ccccc21	85*	1	3	0
O=C(O)/C=C/C(=O)NCCc1ccccc1	10	-4	-7	-1
Cc1c(C(=O)Nc2cccc([N+](=O)[O-])c2)csc1-c1ccccc1	.	-2	1	10*
C=CCNC(=O)c1c(Cl)cnn1-c1ccc(C)cc1	31	-3	1	9.2*
O=C(c1cc(C(=O)c2ccco2)cc(C(=O)c2ccco2)c1)c1ccco1	28	-5	-8	11*
Cc1ccn(CC(=O)N/N=C/c2cc([N+](=O)[O-])ccc2O)n1	4	-7	0	3
O=C(/C=C/c1ccccc1Cl)c1ccc(O)cc1	-9	1	-2	1
COc1ccc(C(=O)NCCCN2CCOCC2)cc1OC	-2	0	-1	2
Cc1cccc(CNC(=O)C2CCC(=O)N(Cc3ccccc3F)C2)n1 (configuration not stated)	.	-7	.	.
O=C(O)CNC(=O)c1ccc(NC(=O)/C(=C/c2ccccc2)NC(=O)c2ccco2)cc1	.	-9	.	.
O=C(Cc1ccccc1)NCCS(=O)c1ccc(Cl)cc1 (configuration not stated)	0	-4	-2	1
CCCN1CCN(C(=O)C(NC(=O)c2ccco2)C(C)C)CC1 (configuration not stated)	.	-6	.	.
Fc1ccccc1CSCc1nc2ccccc2[nH]1	-8	-3	-3	-2
SMILES	Rad51 HR inh	FID counter	RBBP9 inhibitor	Wee1 stabilizer
CCOc1cc(CNCCc2ccc(S(N)(=O)=O)cc2)ccc1OCc1ccc(Cl)cc1	-7	37*	1	-3
CCOC(=O)c1cnc2c(CC)cccc2c1NCCCN1CCOCC1	.	52*	.	.
CC(=O)Nc1ccc(/C=C/c2noc(-c3ccccc3O)n2)cc1	.	-10	.	.
CCNC(=O)c1c(O)c2c([nH]c1=O)CCCC2	2	-1	4	0
Cn1c(=O)c(=O)n(C)c2cc([N+](=O)[O-])c(N3CCOCC3)cc21	.	4	.	.
CN(C)CCCN(C(=O)c1ccc(S(=O)(=O)N2CCCCC2)cc1)c1nc2cc3c(cc2s1)OCO3	.	38.3*	.	.
CN(C)c1ccc(C2N(C(=O)N3CCOCC3)CCN2S(=O)(=O)c2ccccc2)cc1 (configuration not stated)	5	-3	-11	-1
COc1cc(C(=O)O)c2c(c1C)OC(=O)c1c(C)cc(O)c(C=O)c1O2	61*	.	.	.
